Laboratory results taken from ChEMBL document CHEMBL4689842, “EUbOPEN Chemogenomics Library wave 1” (2021).
Where “and” joins values, the source holds several entries; their conditions need not be identical. Equal values may be shown once.

System: HEK-293T
Assay: Multiplex assay against HEK293T;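 as to Population Tubulin-Different-Phenotype (%): share of the cells with healthy nuclei that show this phenotype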
Format: toxicity, cell-based
Settings: human
In short: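 Values for tubulin, mitochondrial-mass and membrane-permeability phenotypes are per cents of cells with healthy nuclei. These cells were identified by CellPathfinder machine-learning gating of live cells that had been stained at seeding with Hoechst33342, BioTracker Green Microtubule Cytoskeleton Dye, MitoTracker Red and Annexin V Alexa Fluor 680 and imaged on a CQ1 microscope at 37°C and 5% CO2 after compound addition. The gating first set Hoechst high-intensity objects apart from normal cells, then split normal cells into healthy, pyknosed or fragmented nuclei, and pyknosed cells into mitotic or apoptotic.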

[1] = 12 h, 1 µM, compound concentration 1 uM, replicate 1
[2] = 12 h, 1 µM, compound concentration 1 uM, replicate 2
[3] = 12 h, 10 µM, compound concentration 10 uM, replicate 1
[4] = 12 h, 10 µM, compound concentration 10 uM, replicate 2
[5] = 24 h, 1 µM, compound concentration 1 uM, replicate 1
[6] = 24 h, 1 µM, compound concentration 1 uM, replicate 2
[7] = 24 h, 10 µM, compound concentration 10 uM, replicate 1
[8] = 24 h, 10 µM, compound concentration 10 uM, replicate 2
[9] = 48 h, 10 µM, compound concentration 10 uM, replicate 1
[10] = 48 h, 10 µM, compound concentration 10 uM, replicate 2
[11] = 48 h, 1 µM, compound concentration 1 uM, replicate 1
[12] = 48 h, 1 µM, compound concentration 1 uM, replicate 2

c1ccc(-c2oc3ncnc(NC[C@@H]4CCCO4)c3c2-c2ccccc2)cc1
Population Apoptotic (%) [1]: 20%
Population Fragmented Nuclei (%) [1]: 13% and 15%
Population Healthy Nuclei (%) [1]: 57% and 66%
Population Hoechst High Intensity Objects (%) [1]: 11% and 13%
Population Mitotic Cells (%) [1]: 79%
Population Normal (%) [1]: 88% and 86%
Population Pyknosed Nuclei (%) [1]: 28% and 17%
Total Cell Count [1]: 692 and 563
Population Healthy Nuclei (%) [2]: 74% and 83%
Population Hoechst High Intensity Objects (%) [2]: 2% and 1%
Population Mitotic Cells (%) [2]: 86% and 97%
Population Normal (%) [2]: 97% and 98%
Total Cell Count [2]: 938 and 1825
Population Apoptotic (%) [3]: 72%
Population Fragmented Nuclei (%) [3]: 14%
Population Healthy Nuclei (%) [3]: 25%
Population Hoechst High Intensity Objects (%) [3]: 17%
Population Membrane Permeable-Phenotype (%) [3]: 3%
Population Mitochondria Different-Phenotype (%) [3]: 98%
Population Mitotic Cells (%) [3]: 27%
Population Normal (%) [3]: 82%
Population Pyknosed Nuclei (%) [3]: 59%
Population Tubulin-Different-Phenotype (%) [3]: 98%
Total Cell Count [3]: 263
Population Apoptotic (%) [4]: 43%
Population Fragmented Nuclei (%) [4]: 4%
Population Healthy Nuclei (%) [4]: 31%
Population Hoechst High Intensity Objects (%) [4]: 7%
Population Membrane Permeable-Phenotype (%) [4]: 17%
Population Mitochondria Different-Phenotype (%) [4]: 71%
Population Mitotic Cells (%) [4]: 56%
Population Normal (%) [4]: 92%
Population Pyknosed Nuclei (%) [4]: 63%
Population Tubulin-Different-Phenotype (%) [4]: 90%
Total Cell Count [4]: 218
Population Apoptotic (%) [5]: 28% and 21%
Population Fragmented Nuclei (%) [5]: 11% and 14%
Population Healthy Nuclei (%) [5]: 65% and 77%
Population Hoechst High Intensity Objects (%) [5]: 10% and 5%
Population Mitotic Cells (%) [5]: 71% and 78%
Population Normal (%) [5]: 89% and 94%
Total Cell Count [5]: 699 and 659
Population Apoptotic (%) [6]: 8% and 3%
Population Healthy Nuclei (%) [6]: 74%
Population Hoechst High Intensity Objects (%) [6]: 2% and 3%
Population Mitotic Cells (%) [6]: 91% and 96%
Population Normal (%) [6]: 97% and 96%
Total Cell Count [6]: 1013 and 3002
Population Apoptotic (%) [7]: 69%
Population Fragmented Nuclei (%) [7]: 20%
Population Healthy Nuclei (%) [7]: 19%
Population Hoechst High Intensity Objects (%) [7]: 23%
Population Membrane Permeable-Phenotype (%) [7]: 0%
Population Mitochondria Different-Phenotype (%) [7]: 94%
Population Mitotic Cells (%) [7]: 30%
Population Normal (%) [7]: 76%
Population Pyknosed Nuclei (%) [7]: 60%
Population Tubulin-Different-Phenotype (%) [7]: 94%
Total Cell Count [7]: 260
Population Apoptotic (%) [8]: 43%
Population Fragmented Nuclei (%) [8]: 2%
Population Healthy Nuclei (%) [8]: 31%
Population Hoechst High Intensity Objects (%) [8]: 4%
Population Membrane Permeable-Phenotype (%) [8]: 16%
Population Mitochondria Different-Phenotype (%) [8]: 75%
Population Mitotic Cells (%) [8]: 56%
Population Normal (%) [8]: 95%
Population Pyknosed Nuclei (%) [8]: 66%
Population Tubulin-Different-Phenotype (%) [8]: 90%
Total Cell Count [8]: 222
Population Apoptotic (%) [9]: 70%
Population Fragmented Nuclei (%) [9]: 26%
Population Healthy Nuclei (%) [9]: 16%
Population Hoechst High Intensity Objects (%) [9]: 23%
Population Membrane Permeable-Phenotype (%) [9]: 3%
Population Mitochondria Different-Phenotype (%) [9]: 96%
Population Mitotic Cells (%) [9]: 29%
Population Normal (%) [9]: 76%
Population Pyknosed Nuclei (%) [9]: 57%
Population Tubulin-Different-Phenotype (%) [9]: 93%
Total Cell Count [9]: 268
Population Apoptotic (%) [10]: 48%
Population Fragmented Nuclei (%) [10]: 4%
Population Healthy Nuclei (%) [10]: 64%
Population Hoechst High Intensity Objects (%) [10]: 5%
Population Membrane Permeable-Phenotype (%) [10]: 19%
Population Mitochondria Different-Phenotype (%) [10]: 66%
Population Mitotic Cells (%) [10]: 51%
Population Normal (%) [10]: 94%
Population Pyknosed Nuclei (%) [10]: 31%
Population Tubulin-Different-Phenotype (%) [10]: 90%
Total Cell Count [10]: 272

C[C@@H](Oc1cc(-n2cnc3ccc(CN4CCN(C)CC4)cc32)sc1C(N)=O)c1ccccc1C(F)(F)F [GSK-461364]
Population Apoptotic (%) [1]: 62%
Population Fragmented Nuclei (%) [1]: 14%
Population Healthy Nuclei (%) [1]: 19%
Population Hoechst High Intensity Objects (%) [1]: 17%
Population Membrane Permeable-Phenotype (%) [1]: 5%
Population Mitochondria Different-Phenotype (%) [1]: 98%
Population Mitotic Cells (%) [1]: 37%
Population Normal (%) [1]: 82%
Population Pyknosed Nuclei (%) [1]: 65%
Population Tubulin-Different-Phenotype (%) [1]: 96%
Total Cell Count [1]: 322
Population Apoptotic (%) [2]: 27%
Population Fragmented Nuclei (%) [2]: 10%
Population Healthy Nuclei (%) [2]: 33%
Population Hoechst High Intensity Objects (%) [2]: 4%
Population Membrane Permeable-Phenotype (%) [2]: 20%
Population Mitochondria Different-Phenotype (%) [2]: 60%
Population Mitotic Cells (%) [2]: 72%
Population Normal (%) [2]: 95%
Population Pyknosed Nuclei (%) [2]: 56%
Population Tubulin-Different-Phenotype (%) [2]: 71%
Total Cell Count [2]: 142
Population Apoptotic (%) [3]: 80%
Population Fragmented Nuclei (%) [3]: 16%
Population Healthy Nuclei (%) [3]: 11%
Population Hoechst High Intensity Objects (%) [3]: 22%
Population Membrane Permeable-Phenotype (%) [3]: 7%
Population Mitochondria Different-Phenotype (%) [3]: 100%
Population Mitotic Cells (%) [3]: 19%
Population Normal (%) [3]: 77%
Population Pyknosed Nuclei (%) [3]: 71%
Population Tubulin-Different-Phenotype (%) [3]: 74%
Total Cell Count [3]: 294
Population Apoptotic (%) [4]: 66%
Population Fragmented Nuclei (%) [4]: 11%
Population Healthy Nuclei (%) [4]: 14%
Population Hoechst High Intensity Objects (%) [4]: 10%
Population Membrane Permeable-Phenotype (%) [4]: 12%
Population Mitochondria Different-Phenotype (%) [4]: 75%
Population Mitotic Cells (%) [4]: 33%
Population Normal (%) [4]: 89%
Population Pyknosed Nuclei (%) [4]: 73%
Population Tubulin-Different-Phenotype (%) [4]: 62%
Total Cell Count [4]: 187
Population Apoptotic (%) [5]: 66%
Population Fragmented Nuclei (%) [5]: 14%
Population Healthy Nuclei (%) [5]: 22%
Population Hoechst High Intensity Objects (%) [5]: 16%
Population Membrane Permeable-Phenotype (%) [5]: 0%
Population Mitochondria Different-Phenotype (%) [5]: 98%
Population Mitotic Cells (%) [5]: 33%
Population Normal (%) [5]: 83%
Population Pyknosed Nuclei (%) [5]: 62%
Population Tubulin-Different-Phenotype (%) [5]: 96%
Total Cell Count [5]: 321
Population Apoptotic (%) [6]: 38%
Population Fragmented Nuclei (%) [6]: 8%
Population Healthy Nuclei (%) [6]: 43%
Population Hoechst High Intensity Objects (%) [6]: 3%
Population Membrane Permeable-Phenotype (%) [6]: 12%
Population Mitochondria Different-Phenotype (%) [6]: 54%
Population Mitotic Cells (%) [6]: 61%
Population Normal (%) [6]: 96%
Population Pyknosed Nuclei (%) [6]: 47%
Population Tubulin-Different-Phenotype (%) [6]: 75%
Total Cell Count [6]: 154
Population Apoptotic (%) [7]: 81%
Population Fragmented Nuclei (%) [7]: 26%
Population Healthy Nuclei (%) [7]: 10%
Population Hoechst High Intensity Objects (%) [7]: 25%
Population Membrane Permeable-Phenotype (%) [7]: 4%
Population Mitochondria Different-Phenotype (%) [7]: 100%
Population Mitotic Cells (%) [7]: 18%
Population Normal (%) [7]: 74%
Population Pyknosed Nuclei (%) [7]: 63%
Population Tubulin-Different-Phenotype (%) [7]: 45%
Total Cell Count [7]: 298
Population Apoptotic (%) [8]: 86%
Population Fragmented Nuclei (%) [8]: 12%
Population Healthy Nuclei (%) [8]: 25%
Population Hoechst High Intensity Objects (%) [8]: 5%
Population Membrane Permeable-Phenotype (%) [8]: 0%
Population Mitochondria Different-Phenotype (%) [8]: 97%
Population Mitotic Cells (%) [8]: 13%
Population Normal (%) [8]: 94%
Population Pyknosed Nuclei (%) [8]: 62%
Population Tubulin-Different-Phenotype (%) [8]: 63%
Total Cell Count [8]: 207
Population Apoptotic (%) [11]: 66%
Population Fragmented Nuclei (%) [11]: 22%
Population Healthy Nuclei (%) [11]: 18%
Population Hoechst High Intensity Objects (%) [11]: 22%
Population Membrane Permeable-Phenotype (%) [11]: 2%
Population Mitochondria Different-Phenotype (%) [11]: 95%
Population Mitotic Cells (%) [11]: 33%
Population Normal (%) [11]: 77%
Population Pyknosed Nuclei (%) [11]: 59%
Population Tubulin-Different-Phenotype (%) [11]: 97%
Total Cell Count [11]: 325
Population Apoptotic (%) [12]: 67%
Population Fragmented Nuclei (%) [12]: 10%
Population Healthy Nuclei (%) [12]: 60%
Population Hoechst High Intensity Objects (%) [12]: 2%
Population Membrane Permeable-Phenotype (%) [12]: 6%
Population Mitochondria Different-Phenotype (%) [12]: 53%
Population Mitotic Cells (%) [12]: 32%
Population Normal (%) [12]: 97%
Population Pyknosed Nuclei (%) [12]: 28%
Population Tubulin-Different-Phenotype (%) [12]: 76%
Total Cell Count [12]: 191
Population Apoptotic (%) [9]: 77%
Population Fragmented Nuclei (%) [9]: 27%
Population Healthy Nuclei (%) [9]: 4%
Population Hoechst High Intensity Objects (%) [9]: 26%
Population Membrane Permeable-Phenotype (%) [9]: 11%
Population Mitochondria Different-Phenotype (%) [9]: 100%
Population Mitotic Cells (%) [9]: 22%
Population Normal (%) [9]: 73%
Population Pyknosed Nuclei (%) [9]: 68%
Population Tubulin-Different-Phenotype (%) [9]: 55%
Total Cell Count [9]: 287
Population Apoptotic (%) [10]: 79%
Population Fragmented Nuclei (%) [10]: 12%
Population Healthy Nuclei (%) [10]: 31%
Population Hoechst High Intensity Objects (%) [10]: 10%
Population Membrane Permeable-Phenotype (%) [10]: 0%
Population Mitochondria Different-Phenotype (%) [10]: 98%
Population Mitotic Cells (%) [10]: 20%
Population Normal (%) [10]: 89%
Population Pyknosed Nuclei (%) [10]: 55%
Population Tubulin-Different-Phenotype (%) [10]: 56%
Total Cell Count [10]: 204
